Columns and labels:
Rattus norvegicus [1] = assay: Percent of animals selecting drug liver was determined at a dose of 16.28 intraperitoneally. (No. of animals disrupted:1); type: functional
Summary of the method: (§1)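 Male Sprague-Dawley rats (~200 g) were kept at ~80% free-feeding weight and trained on FR-50 to discriminate LSD tartrate (0.08 mg/kg ip) from saline. Test drug was given ip in saline 30 min before a session lasting until 50 responses or 5 min, unreinforced. Rats failing to make 50 responses were scored disrupted. At least eight rats were tested per dose.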

[2] = Hill coefficient as determined.
Summary of the method: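 Rat prefrontal cortex homogenate incubated in triplicate with 0.25 nM [125I]-(R)-DOI (2000 Ci/mmol) and varying displacer concentrations, 37 °C for 15 min. The radioligand K_D was 1.34 nM. Binding curves were fitted by computer analysis. Protein was measured by Bradford.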

Rattus norvegicus [3] = assay: Percent of animals selecting drug liver was determined at a dose of 8.14 intraperitoneally. (No. of animals disrupted:1); type: functional; summary of the method: as §1
Rattus norvegicus [4] = assay: Percent of animals selecting drug liver was determined at a dose of 4.07 intraperitoneally. ( No. of animals disrupted:0); type: functional; summary of the method: as §1
Rattus norvegicus [5] = assay: Percent of animals selecting drug liver was determined at a dose of 40.70 intraperitoneally. (No. of animals disrupted:4); type: functional; summary of the method: as §1
Rattus norvegicus [6] = assay: Percent of animals selecting drug liver was determined at a dose of 32.56 intraperitoneally. (No. of animals disrupted:1); type: functional; summary of the method: as §1
[7] = target: Serotonin 2 (5-HT2) receptor (Rattus norvegicus, UniProt P30994+P08909+P14842); assay: Compound was evaluated for its ability to displace 0.25 nM [125I](R)-DOI from binding sites in rat frontal cortex.; type: tissue-based
Rattus norvegicus [8] = assay: Percent of animals selecting drug liver was determined at a dose of 2.03 intraperitoneally. (No. of animals disrupted:0); type: functional; summary of the method: as §1
Rattus norvegicus [9] = assay: Percent of animals selecting drug liver was determined at a dose of 12.16 intraperitoneally. (No. of animals disrupted:1); type: functional; summary of the method: as §1
Rattus norvegicus [10] = assay: Percent of animals selecting drug liver was determined at a dose of 8.16 intraperitoneally. (No. of animals disrupted:0); type: functional; summary of the method: as §1
Rattus norvegicus [11] = assay: Percent of animals selecting drug liver was determined at a dose of 10.19 intraperitoneally. (No. of animals disrupted:0); type: functional; summary of the method: as §1
Rattus norvegicus [12] = assay: Percent of animals selecting drug liver was determined at a dose of 2.03 intraperitoneally. (No. of animals disrupted:2); type: functional; summary of the method: as §1
Rattus norvegicus [13] = assay: Percent of animals selecting drug liver was determined at a dose of 1.01 intraperitoneally. (No. of animals disrupted:0); type: functional; summary of the method: as §1
Rattus norvegicus [14] = assay: Percent of animals selecting drug liver was determined at a dose of 0.25 intraperitoneally. (No. of animals disrupted:0); type: functional; summary of the method: as §1
Rattus norvegicus [15] = assay: Percent of animals selecting drug liver was determined at a dose of 0.51 intraperitoneally. (No. of animals disrupted:0); type: functional; summary of the method: as §1
Rattus norvegicus [16] = assay: Percent of animals selecting drug liver was determined at a dose of 1.02 intraperitoneally. (No. of animals disrupted:0); type: functional; summary of the method: as §1
Rattus norvegicus [17] = assay: Percent of animals selecting drug liver was determined at a dose of 2.03 intraperitoneally. (No. of animals disrupted:1); type: functional; summary of the method: as §1

Work on `COc1ccc(OC)c(CC(C)N)c1` (stereo not given) yielded an SDL (Rattus norvegicus [1]) of 50%, a Hill coefficient [2] of 0.92 and an SDL (Rattus norvegicus [3]) of 38%. For the same compound, the SDL (Rattus norvegicus [4]) was 38%, the SDL (Rattus norvegicus [5]) was 63% and the SDL (Rattus norvegicus [6]) was 63%.

In the case of `COc1ccc2c(c1CC(C)N)CCO2` (stereo not given), the Ki [7] was 146 nM, the Hill coefficient [2] was 0.93 and the SDL (Rattus norvegicus [8]) was 25%. For the same compound, the SDL (Rattus norvegicus [9]) was 88%, the SDL (Rattus norvegicus [10]) was 50% and the SDL (Rattus norvegicus [11]) was 63%.

`COc1cc(Br)c2c(c1CC(C)N)CCO2` (stereo not given) gave an SDL (Rattus norvegicus [12]) of 88%, an SDL (Rattus norvegicus [13]) of 75% and a Ki [7] of 3.1 nM. The Hill coefficient [2] was 1.06, the SDL (Rattus norvegicus [14]) was 25% and the SDL (Rattus norvegicus [15]) was 38%.

Work on `COc1cc2c(cc1CC(C)N)OCC2` (stereo not given) yielded a Ki [7] of 388 nM and a Hill coefficient [2] of 0.91.

In the case of `COc1cc(CC(C)N)c(OC)cc1Br` (stereo not given) [BROLAMFETAMINE], the Hill coefficient [2] was 1.09.

For `COc1cc(CC(C)N)c(OC)cc1C` (stereo not given) [DOM], the Hill coefficient [2] was 0.89, the SDL (Rattus norvegicus [16]) was 75% and the SDL (Rattus norvegicus [17]) was 88%. The SDL (Rattus norvegicus [15]) was 13%.

Reference: ChEMBL document CHEMBL1125731, “2,3-Dihydrobenzofuran analogues of hallucinogenic phenethylamines” (J Med Chem, 1991)
